Data taken from ChEMBL document CHEMBL1124136, “The acylating potential of gamma-lactam antibacterials: base hydrolysis of bicyclic pyrazolidinones” (J Med Chem, 1988).
≈ marks a conversion by molar mass, not a printed value.

How the values were obtained:
[1] = Rate constant for hydrolysis at pH 9; format: ADME; conditions: buffer
How it was run: (§1)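 Constant-pH hydrolysis (pH 9 or 11) was run on a pH-stat with NaOH addition, and loss of lactam (3.6×10^-4 to 1×10^-3 M) was followed by HPLC. Ionic strength was 0.5 with KCl. A pseudo-first-order rate constant was obtained from the disappearance time course.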

[2] = test system: Klebsiella pneumoniae; assay: Minimum inhibitory concentration (MIC), tested against Klebsiella pneumoniae X68; format: functional
[3] = test system: Providencia rettgeri; assay: Minimum inhibitory concentration (MIC), tested against Providencia rettgeri C24; format: functional
[4] = test system: Streptococcus pyogenes; assay: Minimum inhibitory concentration (MIC), tested against Streptococcus pyogenes C203.; format: functional
[5] = Rate constant for hydrolysis at pH 10; format: ADME; conditions: buffer
How it was run: (§2)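 Pseudo-first-order loss of parent lactam followed by HPLC at 35 °C. Lactam was 3.6×10^-4 to 1×10^-3 M in aqueous KCl at ionic strength 0.5, with pH held by NaOH on a pH-stat. Values were measured at pH 10 directly, or at pH 9 (×10) or pH 11 (÷10), taking k_obsd as proportional to [OH−].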

[6] = Rate constant for hydrolysis at pH 11; format: ADME; conditions: buffer; how it was run: as §1
[7] = Pseudo-first-order Rate constant for hydrolysis at pH 10; format: ADME; conditions: buffer; how it was run: as §2

| Compound | k [1] [h⁻¹] | MIC [2] [µg/mL] | MIC [3] [µg/mL] | MIC [4] [µg/mL] | k [5] [h⁻¹] | k [6] [h⁻¹] | k [7] [h⁻¹] |
| --- | --- | --- | --- | --- | --- | --- | --- |
| CO/N=C(\C(=O)NC1CN2N(C1=O)C(C(=O)O)=C(C(=O)OC)C2(C)C)c1csc(N)n1 (stereo unspecified) |  | > 128 | > 128 | 64 (≈ 141 µM) | 0.769 |  |  |
| CO/N=C(\C(=O)NC1CN2CC(c3ccccc3)=C(C(=O)O)N2C1=O)c1csc(N)n1 (stereo unspecified) |  | > 128 | > 128 | > 128 | 0.146 |  |  |
| CO/N=C(\C(=O)NC1CN2N(C1=O)C(C(=O)O)=C(C(=O)O)C2(C)C)c1csc(N)n1 (stereo unspecified) |  | > 128 | > 128 | > 128 |  | 0.0111 |  |
| C[C@H]1[C@H](NC(=O)/C(=N\OC(C)(C)C(=O)O)c2csc(N)n2)C(=O)N1S(=O)(=O)O [AZTREONAM] |  |  |  |  |  |  | 0.4 |
| N[C@@H](C(=O)N[C@@H]1C(=O)N2C(C(=O)O)=C(Cl)CS[C@H]12)c1ccccc1.O [CEFACLOR] |  |  |  |  |  |  | 0.944 |
| CC(C)(O/N=C(\C(=O)N[C@@H]1C(=O)N2C(C(=O)[O-])=C(C[n+]3ccccc3)CS[C@H]12)c1csc(N)n1)C(=O)O [CEFTAZIDIME] |  |  |  |  |  |  | 1.3 |
| CC(=O)OCC1=C(C(=O)O)N2C(=O)[C@@H](NC(=O)Cc3cccs3)[C@H]2SC1 [CEPHALOTHIN] |  |  |  |  |  |  | 0.317 |

Second part, the molecule after the results:

| k [1] [h⁻¹] | MIC [2] [µg/mL] | MIC [3] [µg/mL] | MIC [4] [µg/mL] | k [5] [h⁻¹] | k [6] [h⁻¹] | k [7] [h⁻¹] | Compound |
| --- | --- | --- | --- | --- | --- | --- | --- |
| 14.8 | 0.25 (≈ 0.562 µM) | 0.06 (≈ 0.135 µM) | 0.25 (≈ 0.562 µM) |  |  |  | CO/N=C(\C(=O)NC1CN2CC(S(C)(=O)=O)=C(C(=O)O)N2C1=O)c1csc(N)n1 (stereo unspecified) |
| 4.74 | 8 (≈ 18.9 µM) | 1 (≈ 2.36 µM) | 4 (≈ 9.43 µM) |  |  |  | CO/N=C(\C(=O)NC1CN2CC(C(=O)OC)=C(C(=O)O)N2C1=O)c1csc(N)n1 (stereo unspecified) |
|  | 64 (≈ 156 µM) | 8 (≈ 19.5 µM) | 8 (≈ 19.5 µM) | 0.324 |  |  | CO/N=C(\C(=O)NC1CN2CC(C(=O)O)=C(C(=O)O)N2C1=O)c1csc(N)n1 (stereo unspecified) |
| 2.33 | 32 (≈ 65.9 µM) | 8 (≈ 16.5 µM) | 1 (≈ 2.06 µM) |  |  |  | CO/N=C(\C(=O)NC1CN2CC(C(=O)Nc3ccccc3)=C(C(=O)O)N2C1=O)c1csc(N)n1 (stereo unspecified) |
|  | > 128 | > 128 | > 128 | 0.19 |  |  | CO/N=C(\C(=O)NC1CN2CC(c3cccs3)=C(C(=O)O)N2C1=O)c1csc(N)n1 (stereo unspecified) |
| 17.3 | 0.5 (≈ 1.28 µM) | 0.25 (≈ 0.639 µM) | 0.5 (≈ 1.28 µM) |  |  |  | CO/N=C(\C(=O)NC1CN2CC(C#N)=C(C(=O)O)N2C1=O)c1csc(N)n1 (stereo unspecified) |
| 7.24 | 2 (≈ 4.9 µM) | 0.25 (≈ 0.612 µM) | 0.5 (≈ 1.22 µM) |  |  |  | CO/N=C(\C(=O)NC1CN2CC(C(C)=O)=C(C(=O)O)N2C1=O)c1csc(N)n1 (stereo unspecified) |
|  |  |  |  |  |  | 0.0685 | CC1=C(C(=O)O)N2C(=O)[C@@H](NC(=O)[C@H](N)c3ccccc3)[C@H]2SC1 [CEPHALEXIN ANHYDROUS] |
|  |  |  |  |  |  | 0.248 | CC1(C)S[C@@H]2[C@H](NC(=O)COc3ccccc3)C(=O)N2[C@H]1C(=O)O [PENICILLIN V] |
